High-throughput results deposited in PubChem by several laboratories.
Sampled rows, rich in hits. Any-hit rate of the full collection: about 4.5%.
RGS4 inh = human RGS4 inhibition | P49798 | HEK293 M3R/RGS4 inducible, Fluo-4 calcium flux; stronger effect = higher value; triggered by carbachol at its EC20 | hit rate 0.45% among 310,000 | B-score at 10 µM;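 active means B-score, a plate-corrected calcium signal, over three deviations above library mean, with baseline fluorescence within five deviations of library mean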;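 further: RGS4 expression induced by doxycycline in cells with stable M3 receptor; B-score is computed from the integrated fluorescence ratio over baseline after carbachol; higher B-score means a larger calcium signal and so more RGS4 inhibition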
RGS4 pot = RGS4 potentiation or activation; hit rate 0.92% among 310,000; HEK293 M3R/inducible RGS4, carbachol calcium flux Fluo4; stronger effect = lower value; B-score at 10 µM;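 active means B-score of the integrated calcium signal more than 4 SD below the library mean, with starting fluorescence not abnormally high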;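 further: negative B-score means reduced calcium response which marks RGS4 activation or potentiation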
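Material: Inducible-RGS4 HEK293 cells carrying M3 receptor; also added: carbachol at ECmax as muscarinic agonist stimulus; incubation: compound preincubation 20 min at room temperature before agonist; signal: Fluo4-AM (2 µM) calcium-flux fluorescence, kinetic read; measure: integrated calcium ratio converted to B score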
PHOSPHO1 block = blocks human PHOSPHO1 phosphatase activity; Q8TCT1; recombinant PHOSPHO1, absorbance phosphatase assay; inhibition, % at 13.3 µM; hit rate 1.1% among 290,000; AID 1565; in the data active means inhibition above about 60%
MrgX1 antagonist = human MrgX1 receptor antagonism, primary screen. Q96LB2. MRGX1-HEK293 calcium flux, Fluo-4, BAM8-22 antagonism; stronger effect = lower value. B-score at 10 µM. hit rate 1.3% among 310,000;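 active means calcium-response B-score plate-corrected more than 3 library SD below zero, starting fluorescence within 5 deviations, no agonist response on first addition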;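 further: peak minus trough fluorescence over baseline after final BAM8-22 challenge near maximal dose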
Target sequence (Q96LB2 whole entry, looked up): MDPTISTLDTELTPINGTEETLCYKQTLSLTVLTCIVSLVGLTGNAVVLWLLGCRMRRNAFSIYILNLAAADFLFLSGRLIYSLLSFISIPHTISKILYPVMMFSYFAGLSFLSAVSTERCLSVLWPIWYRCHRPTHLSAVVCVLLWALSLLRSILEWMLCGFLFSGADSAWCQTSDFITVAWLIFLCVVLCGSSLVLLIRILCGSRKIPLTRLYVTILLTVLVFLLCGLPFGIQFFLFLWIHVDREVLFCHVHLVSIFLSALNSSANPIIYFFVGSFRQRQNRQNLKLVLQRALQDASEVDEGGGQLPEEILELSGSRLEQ
MrgX1 ag = human MrgX1 receptor agonism, primary screen; Q96LB2; MrgX1-HEK293 cells, Fluo-4 calcium fluorescence, agonist mode; stronger effect = higher value; B-score at 10 µM; hit rate 0.44% among 310,000; AID 588627;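 active means calcium response B-score plate-corrected fluorescence ratio at least 3 library SD, with starting fluorescence B-score inside 5 SD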
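Material: HEK293 cells stably expressing human MrgX1 receptor | Quantity: 15,000 cells per well | Times: Cells plated overnight, dye loaded 0.5 h 37 °C, 0.5 h room temperature | Measured by: Kinetic Fluo-4 NW fluorescence of intracellular calcium | Control set: Positive and negative controls per plate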
MrgX1 allo act = human MrgX1 positive allosteric modulation, primary screen; B-score at 10 µM; hit rate 0.63% among 310,000; MrgX1-HEK293, Fluo-4 calcium flux, FDSS; stronger effect = higher value; Q96LB2;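 active means plate-corrected calcium response at least 3 library SD above typical, normal starting fluorescence, not activating the receptor alone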;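 further: compound read alongside a low EC10 to EC30 dose of BAM8-22 agonist; peak minus trough fluorescence over baseline measured at the second addition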
Starred values were filed as active, the others as inactive; i = inactive; x = no result given.

SMILES | RGS4 inh | RGS4 pot | PHOSPHO1 block | MrgX1 antagonist | MrgX1 ag | MrgX1 allo act
CC(C)C[C@@H](CO)NC(=O)CC[C@H](NC(=O)OC(C)(C)C)C(=O)N(Cc1ccccc1)Cc1ccccc1 | i | i | x | i | i | i
CN1CCC(N(C)CC(=O)Nc2ccc3c(c2)OC(F)(F)O3)CC1 | i | -7.4* | 19 | i | i | i
COc1cccc(C2/C(=C(\O)c3ccc4c(c3)OCCO4)C(=O)C(=O)N2Cc2cccnc2)c1 (stereo not drawn) | i | i | 58 | i | i | i
CCN(CC)S(=O)(=O)c1cccc(NC(=O)COC(=O)CCC(=O)c2cccs2)c1 | i | i | 73* | i | i | i
COc1ccc(-n2c(-c3ccc(Br)cc3)c[n+]3c2CCC3)cc1 | i | -7.2* | 28 | i | i | i
Nn1c(SCc2cccc3ccccc23)nnc1-c1ccco1 | i | i | 23 | i | i | i
O=C(Nc1cccnc1)Nc1cccc([N+](=O)[O-])c1 | i | i | x | -5.2* | i | i
COC(=O)C(Cc1ccc(O)cc1)NC(=O)C(C)NC(=O)c1ccc(C(C)(C)C)cc1 (stereo not drawn) | i | i | 27 | i | i | i
COc1cc(/C=C2/C(=N)N3N=C(CC(=O)N4CCOCC4)SC3=NC2=O)ccc1OCc1ccccc1F | i | i | 13 | i | i | 17*
Cc1cc(C)n2c(Br)c(CN3CCCC(C)C3)nc2n1 (stereo not drawn) | i | i | 24 | i | i | i
CSCC[C@H](NC(=O)OC(C)(C)C)c1nnc(SCc2cccc(F)c2)o1 | i | i | 74* | i | i | i
N=c1oc2cc(O)ccc2cc1C(=O)Nc1ccc(Br)cc1 | i | i | 8 | -7* | i | i
Cc1ccc(CSc2sc(C(=O)c3ccccc3)c(N)c2C#N)cc1 | i | i | 97* | i | i | i
COc1ccc(C(=O)Oc2ccc3oc(=O)sc3c2)cc1 | i | i | 94* | i | i | i
CCOC(=O)C1=C(C)N(C)C(=O)NC1c1cc2c(cc1[N+](=O)[O-])OCO2 (stereo not drawn) | i | i | -8 | i | i | i
C[N+]1(C)CCCC(OC(=O)C(O)(c2ccccc2)c2ccccc2)C1 (stereo not drawn) | i | -11* | x | i | i | i
Cc1ccc(NC(=O)CSc2ncn(-c3ccccc3)n2)cc1C | i | i | -23 | i | i | i
O=C(CN(Cc1ccco1)C(=O)CCC(=O)Nc1ccccn1)NCc1ccccc1 | i | i | 19 | i | i | i
CCCCNC(=S)N/N=C1\C(=O)c2cccc3cccc1c23 | i | i | 16 | i | i | i
CCOC(=O)CCCc1sc(N)nc1-c1[nH]c(=O)[nH]c1C | i | i | 88* | i | i | i
COc1ccc(CN=Cc2[nH]c3ccc(Br)c(Cl)c3c2O)cc1 | i | i | -30 | i | 37* | i
COCCNC(=S)N1CCN(Cc2cccc(OC)c2)CC1 | i | i | -19 | i | i | i
CCOC(=O)c1c(C)[nH]c(C(=O)N2CCCC(C(=O)c3cccc(OC)c3)C2)c1C (stereo not drawn) | i | i | 9 | i | i | i
Cc1cc(C(=O)NN)c(C)o1 | i | i | 61* | i | i | i
COc1ccc(C(=O)C2CCCN(C(=O)c3cc(C)nc(C)n3)C2)cc1OC (stereo not drawn) | i | i | 52 | i | i | i
CCN1/C(=C/C=C/C=C/C=C/c2sc3ccccc3[n+]2CC)Sc2ccccc21 | i | i | 16 | -5.1* | i | i
COc1ccccc1N(CC(O)COc1ccc(C)cc1)S(=O)(=O)c1ccccc1 (stereo not drawn) | i | i | -16 | i | i | i
COc1cc2[nH]c(=S)n(Cc3ccco3)c(=O)c2cc1OC | i | i | 69* | i | i | i
COc1ccc(C(CC(=O)O)NC(=O)COc2cc(C)ccc2C)cc1OC (stereo not drawn) | i | i | -7 | i | i | i
O=C(CSc1nnc(COc2ccc(Cl)cc2)o1)NC1CC2CCC1C2 (stereo not drawn) | i | i | 40 | -4.7* | i | i
